Laboratory results as given in ChEMBL document CHEMBL3632536, “Novel Fluorinated 8-Hydroxyquinoline Based Metal Ionophores for Exploring the Metal Hypothesis of Alzheimer's Disease” (ACS Med Chem Lett, 2015).
Calls of active or inactive are those of the source. No cut-off for these calls is given here.

Tests used:
[1] = Reversal of Zn-induced human soluble amyloid beta (1 to 42) aggregation after 30 mins by bis-ANS-based fluorometric analysis
In short: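 Soluble Aβ oligomer aggregation monitored fluorometrically with bis-ANS.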

SH-SY5Y [2] = assay: Ionophoric activity in human SH-SY5Y cells assessed as increase in cellular Fe uptake at 20 uM after 6 hrs by ICP-MS analysis relative to vehicle-treated control; type: functional, cell-based
In short: (§1)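 SH-SY5Y neuronal cells exposed to each compound at 20 μM for 6 h. Cellular Zn, Cu and Fe content then determined by ICP-MS and compared with untreated control level.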

SH-SY5Y [3] = assay: Ionophoric activity in human SH-SY5Y cells assessed as increase in cellular Zn uptake at 20 uM after 6 hrs by ICP-MS analysis relative to vehicle-treated control; type: functional; in short: as §1
SH-SY5Y [4] = assay: Ionophoric activity in human SH-SY5Y cells assessed as increase in cellular Cu uptake at 20 uM after 6 hrs by ICP-MS analysis relative to vehicle-treated control; type: functional; in short: as §1

Row | Structure (SMILES) | EC50 [1] [µM] | Activity (SH-SY5Y [2]) | fold change (FC) (SH-SY5Y [3]) | Activity (SH-SY5Y [3]) | Activity (SH-SY5Y [4]) | fold change (FC) (SH-SY5Y [4])
1 | CN(Cc1cn(CCCF)nn1)Cc1ccc2c(Cl)cc(Cl)c(O)c2n1 | 4.5 | inactive | >2 | – | – | –
2 | Oc1ccccc1/N=C/c1ccc(F)cc1 | 15.4 | inactive | – | inactive | – | –
3 | COc1cccc2ccc(Cl)nc12 | – | inactive | – | inactive | – | –
4 | Oc1c(F)cc(Cl)c2cccnc12 | 4.9 | – | – | – | – | –
5 | Oc1cccc2ccc(F)nc12 | > 120 | inactive | – | inactive | inactive | –
6 | Oc1c(F)cc(I)c2cccnc12 | 2.3 | – | – | – | – | –
7 | Oc1cc(F)cc2cccnc12 | – | inactive | – | inactive | Active | –
8 | CN(Cc1cn(CCCCF)nn1)Cc1ccc2c(Cl)cc(Cl)c(O)c2n1 | 2.8 | inactive | >2 | – | – | –
9 | Oc1cccc2cc[nH]c12 | – | inactive | – | inactive | – | –
10 | Oc1c(I)cc(Cl)c2cccnc12 [CLIOQUINOL] | 1.8 | – | – | Active | Active | –
11 | Oc1c(I)cc(F)c2cccnc12 | 2.5 | – | >2 | – | – | 6
12 | Oc1c(Cl)cc(F)c2cccnc12 | 5.2 | – | >2 | – | – | 6
13 | Oc1c(Cl)cc(Cl)c2ccc(COCCF)nc12 | 2.4 | inactive | – | – | – | –
14 | CN(Cc1cn(CCF)nn1)Cc1ccc2c(Cl)cc(Cl)c(O)c2n1 | 2.3 | inactive | >2 | – | – | –
15 | Oc1cccc2cccnc12 | – | inactive | – | inactive | Active | –
16 | Oc1cccc2nccnc12 | – | inactive | – | inactive | – | –
17 | Oc1c(Cl)cc(Cl)c2ccc(COCCCCF)nc12 | 2 | inactive | – | – | Active | –
18 | Oc1c(Br)cc(F)c2cccnc12 | 3.7 | – | >2 | – | – | 6
19 | Oc1cccc2cc(F)cnc12 | – | inactive | – | inactive | Active | –
20 | Oc1c(F)ccc2cccnc12 | – | inactive | – | inactive | Active | –
21 | Oc1ccc(F)c2cccnc12 | – | inactive | – | inactive | Active | –
22 | CN(C)Cc1ccc2c(Cl)cc(Cl)c(O)c2n1 | 2 | – | – | Active | Active | –
23 | Oc1c(F)cc(Br)c2cccnc12 | 3.5 | – | – | – | – | –
